# Where two headings read alike, the source gives them in different places.
# Assays:
# [1] = biological target: T1, MMUT (methylmalonyl-CoA mutase) (Homo sapiens, UniProt P22033); details: cited from earlier work
# T1 sequence (P22033 33-750): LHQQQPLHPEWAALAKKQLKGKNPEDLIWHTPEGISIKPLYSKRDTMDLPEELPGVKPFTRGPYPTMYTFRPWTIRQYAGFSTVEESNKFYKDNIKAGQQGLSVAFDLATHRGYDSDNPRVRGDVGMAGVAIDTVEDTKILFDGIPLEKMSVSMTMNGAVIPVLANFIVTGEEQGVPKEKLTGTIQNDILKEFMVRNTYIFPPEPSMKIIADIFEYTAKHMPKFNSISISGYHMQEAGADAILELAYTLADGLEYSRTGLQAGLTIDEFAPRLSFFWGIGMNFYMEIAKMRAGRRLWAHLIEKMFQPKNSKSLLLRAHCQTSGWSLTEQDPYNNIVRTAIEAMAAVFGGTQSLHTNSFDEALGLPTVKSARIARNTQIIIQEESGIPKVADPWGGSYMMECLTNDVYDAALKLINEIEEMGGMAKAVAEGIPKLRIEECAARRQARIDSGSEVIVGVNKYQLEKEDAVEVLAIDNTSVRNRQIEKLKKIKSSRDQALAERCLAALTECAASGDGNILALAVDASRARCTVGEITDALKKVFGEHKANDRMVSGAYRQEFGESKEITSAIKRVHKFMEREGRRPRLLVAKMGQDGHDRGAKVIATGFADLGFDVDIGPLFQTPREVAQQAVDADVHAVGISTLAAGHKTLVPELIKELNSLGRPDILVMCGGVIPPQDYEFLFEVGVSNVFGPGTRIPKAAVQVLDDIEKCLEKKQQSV
# MMUT WT = biological target: T2, MMUT WT (Homo sapiens, UniProt P22033); assay: Activity screen; type: biochemical; details: cobamide 1 μM, MMUT WT 0.01 μM, 30 minutes
# T2 sequence (P22033 33-750): T1 sequence (P22033 33-750)
# In short: (§1)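 At 30 °C, reaction was started with thiokinase, MgCl₂, ADP and methylmalonyl-CoA. Final levels were cofactor 1 μM and (R)-methylmalonyl-CoA 2 mM. Enzyme was WT 0.01 μM, G717V 1 μM, other variants 0.1 μM. After 30 min, an aliquot went into 2.5 mM DTNB; CoA was taken from A412 (ε 14,150 M⁻¹ cm⁻¹).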
# [2] = tested on: MMUT variants G648D, V633G, G717V, P86L, Y100C, Y231N; assay: Activity screen; type: biochemical, human; details: cobamide 1 μM, variants 0.1 μM (G717V 1 μM), 30 minutes
# In short: as §1
# [3] = biological target: T1, MMUT (methylmalonyl-CoA mutase); assay: Cobamide equilibrium binding by quenching of intrinsic protein fluorescence; details: MMUT 0.2 μM, fluorescence quenching
# In short: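 Fluorescence quenching used MMUT at 0.2 μM, from N-terminal His-tag (E. coli BL21(DE3)pLysS) and C-terminal His-tag preparations. Adenosylated cofactor was titrated at 0.19–2.5 μM or 0.23–2.5 μM, depending on cofactor class. Plate-reader excitation/emission was 282/340 nm. Kd came from a quadratic fit allowing for ligand depletion. Values were averaged over ≥5 technical replicates from ≥2 independent experiments.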
# [4] = biological target: T1, MMUT (methylmalonyl-CoA mutase); details: read-out: KM, app; previously reported value ref 57; cited from earlier work
# [5] = biological target: T1, MMUT (methylmalonyl-CoA mutase); assay: Coupled thiokinase/DTNB spectrophotometric MMUT activity assay; type: biochemical
# In short: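 In the coupled kinetic assay, succinyl-CoA was converted by thiokinase to CoA, which was detected spectrophotometrically with DTNB. C-terminally His-tagged MMUT was at 10 nM. Enzymatically made (R)-methylmalonyl-CoA was fixed at 4 mM. Adenosylated cofactor was varied per cofactor, from 0.031 μM at lowest to 12 μM at highest. K_M,app and k_cat come from ≥5 replicates over ≥2 independent experiments and two biological samples.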
structure (smiles),measurement,setting,value
"C/C1=C2/[N-][C@H]([C@H](CC(N)=O)[C@@]2(C)CCC(=O)NC[C@@H](C)OP(=O)([O-])O[C@H]2[C@@H](O)[C@@H](n3cnc4cc(C)c(C)cc43)O[C@@H]2CO)[C@]2(C)N=C(/C(C)=C3N=C(/C=C4N=C1[C@@H](CCC(N)=O)C\4(C)C)[C@@H](CCC(N)=O)[C@]\3(C)CC(N)=O)[C@@H](CCC(N)=O)[C@]2(C)CC(N)=O.[CH2-][C@H]1O[C@@H](n2cnc3c(N)ncnc32)[C@H](O)[C@@H]1O.[Co] [AdoCbl, adenosylcobalamin, reference compound]",Kd,[1]; previous study of MMUT ref 49,40 nM
same,Kd,[1]; previous study of MMUT ref 50,270 ± 110 nM
same,activity of WT MMUT with the cobamide (in words),MMUT WT,active
same,activity of MMUT variants with the cobamide (in words),[2],significantly reduced specific activity
same,Kd,[3],80 ± 30 nM
same,Km,[4],0.05 µM
same,MMUT activity with the cobamide (in words),[5]; coupled spectrophotometric assay,active
same,Km,"[5]; read-out: KM, app, methylmalonyl-CoA 4 mM, MMUT 10 nM",0.04 ± 0.02 µM

# Reference: paper PMC8682075 (Biochimie, 2020)
